In ChEMBL document CHEMBL1143299, “Synthesis and biological activity of novel shikonin analogues” (Bioorg Med Chem Lett, 2009):
Active and inactive are the calls of the source. No cut-off for these calls is given here.

Experiments:
Assay type in all cases: functional, cell-based
HL-60 = assay: Cytotoxicity against human HL60 cells by MTT assay
How it was run: (§1)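 IC50 from three independent experiments; growth inhibition read by SRB (adherent lines) or MTT (HL60, K562).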

HeLa = assay: Cytotoxicity agaisnt human HeLa cells by SRB assay; how it was run: as §1
MDA-MB-231 [1] = assay: Reduction of hypoxia-induced HIF1alpha accumulation in human MDA-MB-231 cells at 10 uM by Western blotting analysis
How it was run: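 MDA-MB-231 cells (5 × 10⁵) treated at 10 µM, held in hypoxia (1% O₂) for 10 h, then lysed in 1× SDS loading buffer (pH 6.8 Tris–HCl, DTT, SDS) and boiled. Equal lysate amounts run on 10% SDS–PAGE, transferred to nitrocellulose, probed for HIF-1α and β-actin with HRP secondary antibodies, detected by ECL. Representative of three independent experiments.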

K562 = assay: Cytotoxicity agaisnt human K562 cells by MTT assay; how it was run: as §1
A549 = assay: Cytotoxicity agaisnt human A549 cells by SRB assay; how it was run: as §1
[2] = Cytotoxicity agaisnt human KB-3-1 cells by SRB assay; how it was run: as §1
[3] = Cytotoxicity agaisnt human Rh30 cells by SRB assay; conditions: SJRH30; how it was run: as §1
HT-29 = assay: Cytotoxicity agaisnt human HT29 cells by SRB assay; how it was run: as §1
HCT-116 = assay: Cytotoxicity agaisnt human HCT116 cells by SRB assay; how it was run: as §1
MDA-MB-231 [4] = assay: Cytotoxicity agaisnt human MDA-MB-231 cells by SRB assay; how it was run: as §1
KB = assay: Cytotoxicity agaisnt vincristine-resistant human KB cells by SRB assay; how it was run: as §1

Row | SMILES | IC50 (HL-60) [µM] | IC50 (HeLa) [µM] | further results
1 | CC(C)=CC[C@@H](O)C1=CC(=O)c2c(O)ccc(O)c2C1=O [SHIKONIN] | 0.44 | 13.4 | Activity (MDA-MB-231 [1]): Active
2 | CCOC(=O)c1ccc(S(=O)(=O)NC(C)C2=CC(=O)c3c(O)ccc(O)c3C2=O)cc1 (centres undefined) | 0.12 | 2.26 | –
3 | CC(NS(=O)(=O)c1ccccc1Br)C1=CC(=O)c2c(O)ccc(O)c2C1=O (centres undefined) | 0.12 | 6.2 | Activity (MDA-MB-231 [1]): Active
4 | CCOC(=O)c1ccc(S(=O)(=O)NC(C2=CC(=O)c3c(O)ccc(O)c3C2=O)C(C)C)cc1 (centres undefined) | 0.15 | 0.85 | IC50 (K562): 18.2 µM; IC50 (A549): 11.4 µM; IC50 [2]: 11.8 µM; IC50 [3]: 2.6 µM; IC50 (HT-29): 2.8 µM; IC50 (HCT-116): 3.8 µM; IC50 (MDA-MB-231 [4]): 4.7 µM; IC50 (KB): 13.2 µM
5 | CC(=O)c1ccc(S(=O)(=O)NC(C2=CC(=O)c3c(O)ccc(O)c3C2=O)C(C)C)cc1 (centres undefined) | 0.11 | 3.82 | –
6 | Cc1ccc(S(=O)(=O)NC(C)C2=CC(=O)c3c(O)ccc(O)c3C2=O)cc1 (centres undefined) | 0.03 | 5.34 | –
7 | CC(C)C(NS(=O)(=O)c1ccccc1Br)C1=CC(=O)c2c(O)ccc(O)c2C1=O (centres undefined) | 0.34 | 8.31 | –
8 | CC(NS(=O)(=O)c1ccc(F)cc1)C1=CC(=O)c2c(O)ccc(O)c2C1=O (centres undefined) | 0.09 | 6.41 | –
9 | CC(NS(=O)(=O)c1ccc(Br)cc1)C1=CC(=O)c2c(O)ccc(O)c2C1=O (centres undefined) | 0.1 | 5.21 | –
10 | Cc1ccc(S(=O)(=O)NC(C2=CC(=O)c3c(O)ccc(O)c3C2=O)C(C)C)cc1 (centres undefined) | – | 4.85 | –
11 | COc1ccc(S(=O)(=O)NC(C)C2=CC(=O)c3c(O)ccc(O)c3C2=O)cc1 (centres undefined) | 0.02 | 3.76 | –
12 | COc1ccc(S(=O)(=O)NC(C2=CC(=O)c3c(O)ccc(O)c3C2=O)C(C)C)cc1 (centres undefined) | – | 8.95 | –
13 | COc1cc([C@@H]2c3cc4c(cc3[C@@H](O)[C@H]3COC(=O)[C@H]23)OCO4)cc(OC)c1O [4'-DEMETHYLEPIPODOPHYLLOTOXIN] | 0.82 | 0.98 | –
14 | CC(C)C(NS(=O)(=O)c1ccc(Br)cc1)C1=CC(=O)c2c(O)ccc(O)c2C1=O (centres undefined) | – | 7.65 | –
15 | COc1ccc(S(=O)(=O)NC(C)C2=CC(=O)c3c(O)ccc(O)c3C2=O)c(OC)c1 (centres undefined) | 0.5 | 19.5 | –
16 | CC(NS(=O)(=O)c1cccc(Br)c1)C1=CC(=O)c2c(O)ccc(O)c2C1=O (centres undefined) | 0.16 | 6.35 | Activity (MDA-MB-231 [1]): Active
17 | CC(=O)c1ccc(S(=O)(=O)NC(C)C2=CC(=O)c3c(O)ccc(O)c3C2=O)cc1 (centres undefined) | 0.26 | 5.76 | –
18 | CC(NS(=O)(=O)c1ccc(Cl)cc1)C1=CC(=O)c2c(O)ccc(O)c2C1=O (centres undefined) | 0.25 | 0.81 | IC50 (K562): 19.9 µM; IC50 (A549): 8.3 µM; IC50 [2]: 6.9 µM; IC50 [3]: 1.9 µM; IC50 (HT-29): 1.3 µM; IC50 (HCT-116): 3.2 µM; IC50 (MDA-MB-231 [4]): 4.5 µM; Activity (MDA-MB-231 [1]): Active; IC50 (KB): 12.4 µM
19 | CC(C)C(NS(=O)(=O)c1ccc(Cl)cc1)C1=CC(=O)c2c(O)ccc(O)c2C1=O (centres undefined) | – | 8.65 | –
20 | CC(C)C(NS(=O)(=O)c1ccc(F)cc1)C1=CC(=O)c2c(O)ccc(O)c2C1=O (centres undefined) | – | 6.65 | –
21 | CC(C)C(NS(=O)(=O)c1cccc(Br)c1)C1=CC(=O)c2c(O)ccc(O)c2C1=O (centres undefined) | 0.79 | 0.86 | –
22 | COc1ccc(S(=O)(=O)NC(C2=CC(=O)c3c(O)ccc(O)c3C2=O)C(C)C)c(OC)c1 (centres undefined) | 0.4 | 2.75 | –
23 | Cc1ccccc1S(=O)(=O)NC(C)C1=CC(=O)c2c(O)ccc(O)c2C1=O (centres undefined) | 0.07 | 4.49 | Activity (MDA-MB-231 [1]): Active
24 | Cc1ccccc1S(=O)(=O)NC(C1=CC(=O)c2c(O)ccc(O)c2C1=O)C(C)C (centres undefined) | 0.19 | 0.79 | –
